TDP2 inh: TDP2 (human) inhibition, absorbance primary screen; hit rate 0.34% among 370,000; O95551; AID 720702; inhibition, % at 12.8 µM; recombinant TDP2, T5PNP hydrolysis, p-nitrophenol absorbance 415 nm;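 active = inhibition above the mean of all tested compounds plus 3 SD, set per campaign, cut at about 25% in these data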;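 also: 0% = DMSO with enzyme and 100% = buffer with substrate but no TDP2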
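System: recombinant human TDP2 / Amount: 120 nM TDP2 per well / Also added: 5 mM T5PNP chromogenic substrate / Doses: 12.8 µM single point, 1% DMSO / Incubation: 2 h at 37 °C / Detection: p-Nitrophenol epi absorbance / Evaluation: % inhibition relative to enzyme-containing and enzyme-free wells / Repeats: singlicate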
LEDGF integ inh: blocks HIV-1 LEDGF/p75-dependent DNA integration | inhibition, % at 3.7 µM | hit rate 0.64% among 370,000 | TR-FRET IN-LEDGF/p75 DNA integration, Eu/Cy5;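 active = inhibition above the screen-wide mean plus 3 SD, cut at about 13% in these data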;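 also: signal is the Cy5 over europium emission ratio at 671 and 618 nm; 0% = plate median of compound wells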
MBD2 inh: MBD2-methylated oligo binding inhibition. TR-FRET, MBD2 binding to methylated oligonucleotide. inhibition, % at 4.4 µM. hit rate 0.31% among 370,000; in the data active = inhibition above about 13%
CASP6 VEID inh: caspase-6 (human) enzyme inhibition; P55212; purified caspase-6, Z-VEID-R110 cleavage fluorescence; inhibition, % at 12.5 µM; hit rate 0.53% among 350,000; AID 686996;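 active = mean inhibition across replicates at least about 35%, with every replicate also reaching that limit, limit read from the data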;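 also: 0% = median of neutral control wells and 100% = no fluorescence left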
NSD2 inh: blocks human histone methyltransferase NSD2; O96028; NSD2 peptide methylation, AlphaScreen, 120 min; AID 743445; hit rate 0.54% among 310,000; inhibition, % at 12.5 µM; in the data active = inhibition above about 50%
UHRF1 MBD2 ctr: human UHRF1 methylated DNA binding inhibitors; Q96T88; UHRF1 binding to methylated oligo, TR-FRET; inhibition, % at 4.4 µM; hit rate 0.75% among 370,000; AID 687016; in the data active = inhibition above about 21%;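 also: UHRF1 SRA domain binding a hemimethylated CpG hairpin DNA probe; 0% = median of test compound wells and 100% = reference inhibitor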
Target sequence (Q96T88 whole entry, looked up, the tested form may be a part): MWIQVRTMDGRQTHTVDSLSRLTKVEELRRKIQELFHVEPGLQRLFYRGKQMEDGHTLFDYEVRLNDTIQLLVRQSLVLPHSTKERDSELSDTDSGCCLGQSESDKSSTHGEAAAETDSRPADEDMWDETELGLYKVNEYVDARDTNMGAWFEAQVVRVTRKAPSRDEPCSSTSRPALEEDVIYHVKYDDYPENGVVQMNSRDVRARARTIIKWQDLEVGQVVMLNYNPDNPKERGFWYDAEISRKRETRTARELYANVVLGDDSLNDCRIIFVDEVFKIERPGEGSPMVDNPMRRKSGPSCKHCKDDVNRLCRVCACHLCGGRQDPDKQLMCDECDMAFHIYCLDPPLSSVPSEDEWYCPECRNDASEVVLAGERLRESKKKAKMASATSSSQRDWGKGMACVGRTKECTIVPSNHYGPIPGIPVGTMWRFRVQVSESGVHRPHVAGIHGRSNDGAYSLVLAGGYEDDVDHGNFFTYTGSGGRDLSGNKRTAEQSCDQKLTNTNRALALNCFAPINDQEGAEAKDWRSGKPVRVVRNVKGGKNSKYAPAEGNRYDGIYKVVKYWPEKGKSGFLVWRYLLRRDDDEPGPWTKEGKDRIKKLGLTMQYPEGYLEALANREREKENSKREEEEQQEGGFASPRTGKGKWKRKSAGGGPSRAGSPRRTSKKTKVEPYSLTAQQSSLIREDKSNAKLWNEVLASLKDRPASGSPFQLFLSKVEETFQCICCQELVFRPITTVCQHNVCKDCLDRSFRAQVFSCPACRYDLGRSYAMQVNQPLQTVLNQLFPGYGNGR
The depositor's hits bear a star; · = no result shown. Sampled rows, rich in hits. Any-hit rate of the full collection: about 1.8%.

SMILES	TDP2 inh	LEDGF integ inh	MBD2 inh	CASP6 VEID inh	NSD2 inh	UHRF1 MBD2 ctr
COCc1cc(N2CCN(C(=O)OC(C)(C)C)C[C@H]2C)ccc1N1CC[C@H](O)C1	1.6	5.0	-4.9	9.9	·	-4.7
CCCCCCSc1ccc(-c2nc3ccc(Cl)cn3c2NCCCC)cc1OC	3.9	-2.3	3.6	-0.1	-2.0	-1.4
CCCNC(=O)C[C@H]1CC[C@H]2[C@@H](COc3ccc(NC(=O)C4CCOCC4)cc3C(=O)N2C)O1	·	·	·	-0.4	·	·
CC1(C)Cc2cccc(OCC(=O)N3CCN(c4ccccc4)CC3)c2O1	0.0	1.8	-1.8	·	-4.3	-2.6
C/C=C/c1ccc([C@@H]2[C@@H](CO)N(C(C)=O)[C@H]2CN(CC)C(=O)CN(C)C)cc1	·	·	·	-11.6	·	·
O=C(/C=C1\SC(=O)N(CC(=O)Nc2ccc(F)cc2)C1=O)Nc1ccc(Cl)cc1	7.1	0.6	1.5	0.5	-3.5	-1.1
Cc1cc(C)c(C(=O)C(C)OC(=O)C2=COCCO2)cc1C (stereo not drawn)	-9.9	-8.3	-1.3	58.0*	-5.7	1.5
CCOc1cc(/C=N/NC(=O)c2cc(C3CC3)[nH]n2)ccc1O	-8.9	-0.4	5.6	3.9	17.9	21.2*
COc1cccc(-c2ccc3c(c2)O[C@H](CN(C)C(=O)C2CCC2)[C@@H](C)CN([C@H](C)CO)S3(=O)=O)c1	·	·	·	-0.7	·	·
O=C(O)c1ccc(NC(=O)c2ccc(Cl)cc2)c(NC(=O)c2ccc(Cl)cc2)c1	-11.1	2.9	9.6	-2.5	0.0	2.8
O=C1c2ccccc2C(=O)c2c([N+](=O)[O-])ccc(O)c21	5.4	-2.5	-2.0	38.4*	13.8	11.1
O=C1[C@H]2[C@@H](c3ccccc3)N[C@]3(CCCN(Cc4ccc(F)cc4)C3=O)[C@H]2C(=O)N1Cc1ccccc1	-2.5	-0.1	10.0	11.1	·	23.4*
COCC(=O)Nc1ccc2c(c1)C(=O)N(C)C[C@H](OC)[C@H](C)CN(Cc1cc(F)ccc1F)[C@@H](C)CO2	·	·	·	-1.7	·	·
O=C(C[C@@H]1C[C@@H]2c3cc(NC(=O)C4CCOCC4)ccc3O[C@@H]2[C@@H](CO)O1)NCc1cccc(F)c1	·	·	·	-1.0	·	·
C[C@@H]1CN([C@@H](C)CO)C(=O)c2cc(-c3cccc(C#N)c3)cnc2O[C@@H]1CN(C)C(=O)c1cnccn1	·	·	·	-2.1	·	·
Nc1ccc(C(=O)N/N=C/c2cn(Cc3ccc(F)cc3)c3ccccc23)cc1	-6.2	-5.3	3.5	73.2*	-1.1	-2.7
Cc1ccc(S(=O)(=O)/C(C#N)=C/c2c(N3CCC(C(N)=O)CC3)nc3c(C)cccn3c2=O)cc1	7.6	-3.4	9.0	·	27.7	22.1*
CC(C)CC#Cc1cnc2c(c1)C(=O)N([C@@H](C)CO)C[C@@H](C)[C@@H](CN(C)C(=O)c1cccc(F)c1)O2	·	·	·	0.6	·	·
COc1ccccc1CNC(=O)C[C@@H]1CC[C@@H]2[C@@H](COc3ccc(NS(=O)(=O)c4ccc(C)cc4)cc3C(=O)N2C)O1	·	·	·	2.8	·	·
COc1cccc(OCCOc2ccc(/C=C3\C(=N)N4N=C(S(C)(=O)=O)SC4=NC3=O)cc2OC)c1	-7.3	6.3	-5.1	7.8	6.7	-1.3
Cc1cccc(OCC(=O)N(Cc2nnc(-c3ccccc3Cl)o2)C2CC2)c1	-12.6	-7.6	-2.2	0.7	-4.3	68.5*
O=C(CCSc1nc(-c2ccccc2)c(-c2ccccc2)o1)N1CCCCC1	-7.0	0.4	-1.4	1.9	-0.5	1.4
N=c1n(CC(=O)c2cccs2)c2ccccc2n1Cc1ccccc1	12.7	-4.3	-0.4	-1.9	-0.6	25.1*
CC(=O)N(C)C1=C(O)c2ccccc2C(=O)C1=O	5.4	1.2	-6.4	·	9.5	-10.2
CCCCc1nc(SCC(=O)Nc2nnc(CCCC)s2)n[nH]1	8.3	-1.7	4.5	4.2	-1.5	0.8
SMILES	TDP2 inh	LEDGF integ inh	MBD2 inh	CASP6 VEID inh	NSD2 inh	UHRF1 MBD2 ctr
COCCn1c(C)cc(C(=O)COC(=O)c2ccc([N+](=O)[O-])o2)c1C	2.0	5.2	-0.9	1.8	15.1	-3.5
Oc1cc(Nc2ccncc2)cc2cccnc12	-7.3	-9.8	-6.5	-13.5	·	1.4
O=S(=O)(c1ccc2nc(Nc3ccccc3)ccc2c1)N1CCCCC1	-3.2	-1.6	11.4	-0.7	-7.0	23.4*
CCOC(=O)CN1C(=O)CCSc2ccc(Cl)cc21	-7.5	-1.6	1.1	-0.6	1.7	35.9*
CN(C)CC(=O)Nc1ccc2c(c1)[C@@H]1C[C@H](CC(=O)NCc3cc(F)ccc3F)O[C@@H](CO)[C@@H]1O2	·	·	·	-1.3	·	·
COC(=O)C1=C/c2ccccc2C(C2CC2)N(Cc2ccc(OC)cc2)/C=C\1C(=O)OC (stereo not drawn)	·	·	·	2.9	·	·
Cc1ccc(C)c(N2N=C(C(=O)OCc3nnc(-c4ccccc4Br)o3)CCC2=O)c1	6.7	0.7	1.9	61.4*	0.2	3.4
CCCCNC(=O)C[C@@H]1C[C@@]2(C(=O)OCC)CCC=C2N(Cc2ccc3c(c2)OCO3)C1=O	2.3	-1.8	7.1	1.7	·	21.3*
CCN(CC)C(=O)C1=C(C)N(Cc2ccc(OC)cc2)C(=O)C(CC(=O)NCCN2CCOCC2)C1 (stereo not drawn)	-8.4	4.2	8.9	3.9	·	21.7*
O=C(c1ccco1)N1CCN(C(c2cccs2)c2nnnn2C2CCCCC2)CC1 (stereo not drawn)	5.9	1.9	3.8	-1.6	·	86.0*
CCn1c2ccccc2c2cc(NC(=O)C(=O)N3CCOCC3)ccc21	10.9	-4.9	-1.4	·	0.4	22.9*
O=C(OCc1ccccc1)N1CCCC2CC1c1ccccc12 (stereo not drawn)	0.1	0.4	-5.7	53.8*	·	-3.9
Cc1[nH]cnc1CN1CCc2c(c3ccccc3n2C)C1=O	12.8	5.1	1.0	80.7*	·	-8.3
O=C(CN1CCC(C(=O)c2ccc3c(c2)OCCO3)CC1)Nc1ccccc1C(F)(F)F	-10.1	0.4	1.5	0.9	-1.4	-3.1
O=C(NC1CCN(S(=O)(=O)c2ccc(Cl)c(F)c2)CC1)c1cccnc1	7.5	4.4	-2.2	-0.2	·	-0.9
CC(C(=O)OCC(=O)Nc1ccc2c(c1)OCO2)N1C(=O)c2ccccc2C1=O (stereo not drawn)	8.8	2.7	34.5*	·	0.6	19.0
Cc1ccc(C)c(/C=C(\C(=O)O)c2ccc(S(=O)(=O)N3CCCCC3)s2)c1	7.6	1.2	1.1	37.4*	-0.6	-1.2
O=C1[C@H](c2ccccc2)[C@@H](c2ccccc2)N1c1ccncc1	1.3	-0.9	8.5	2.1	·	22.4*
Cc1oc(-c2ccc(F)cc2)cc1-c1nn2c(-c3ccoc3C)nnc2s1	1.4	38.4*	14.4*	·	·	40.5*
CCN1/C(=C/c2ccc3cc(C)ccc3[n+]2C)Sc2ccc3sccc3c21	1.8	4.2	4.9	-16.5	7.0	40.8*
O=C(C[C@@H]1CC[C@@H]2[C@H](COC[C@@H](O)CN2C(=O)c2ccccn2)O1)NC1CCC1	·	·	·	-1.9	·	·
Cc1cccc(NC(=O)CN2C(=O)N/C(=C/c3ccc(-c4cccc(C(=O)O)c4C)o3)C2=O)c1	-15.7	7.0	-6.0	12.5	-13.5	-0.5

From PubChem BioAssay
